Experiments:
[1] = species on record: Oryctolagus cuniculus; assay: In vitro percent inhibition against U-44,069 (10e-7 M) induced contraction of rabbit aorta at 10e-5 M concentration.; type: functional
Outline: (§1)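 Rabbit aortic strips (2-3 mm × 3 cm) in Krebs-Henseleit, 37 °C, 95% O2/5% CO2, 2 g resting tension, isometric recording. Drugs (final 10⁻⁵ to 10⁻⁸ M, 0.01% DMSO) added 10 min before U-44069 (2-6 nM, about 50% of the 30 mM KCl contraction). Percent inhibition, or concentration reducing contraction by 50%; duplicate means.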

[2] = species on record: Oryctolagus cuniculus; assay: In vitro percent inhibition against U-44,069 (10e-7 M) induced contraction of rabbit aorta at 10e-6 M concentration; type: functional; outline: as §1
[3] = species on record: Oryctolagus cuniculus; assay: In vitro concentration that reduced U-44069-induced contraction of the rabbit aorta by 50%; type: functional; outline: as §1
[4] = species on record: Oryctolagus cuniculus; assay: In vitro percent inhibition against U-44,069 (10e-7 M) induced contraction of rabbit aorta at 10e-7 M concentration; type: functional; outline: as §1
[5] = tested on: Cavia porcellus; assay: In vivo percentage of inhibition against U-46619 -induced bronchoconstriction in guinea pig at a concentration of 0.08 mg/kg after 1 hour of oral administration; type: functional
Outline: (§2)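 Urethane-anesthetized (1.5 g/kg ip) guinea pigs given gallamine (1 mg/kg iv); bronchoconstriction measured by Konzett-Rössler overflow. Challenge was U-46619, LTD4 or PAF at 10 μg/kg iv, or IgG1-mediated in animals sensitized ip with egg albumin (1 mg/kg)/FCA and used 3 weeks later. Drug given orally in 5% gum arabic 1 h before challenge; n = 8. ID50 = dose giving 50% inhibition.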

[6] = tested on: Cavia porcellus; assay: In vivo percentage of inhibition against U-46619 -induced bronchoconstriction in guinea pig at a concentration of 0.31 mg/kg after 1 hour of oral administration; type: functional
Outline: (§3)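 Guinea pigs were challenged iv with LTD4, PAF or U-46619, each at 10 µg/kg. Bronchoconstriction was measured by the Konzett-Rössler overflow method, as for the sensitized animals (urethane 1.5 g/kg ip, gallamine 1 mg/kg iv). Drug suspended in 5% gum arabic was dosed orally 1 h before spasmogen; eight animals per group; percent inhibition of bronchoconstriction.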

[7] = species on record: Oryctolagus cuniculus; assay: In vitro concentration that reduced U-44069-induced contraction of the rabbit aorta; type: functional; details: read-out: pA2 (converted); outline: as §1
[8] = species on record: Cavia porcellus; assay: In vitro concentration that reduced U-46619-induced contraction of guinea pig lung; details: read-out: pA2 (converted)
[9] = tested on: Cavia porcellus; assay: In vivo percentage of inhibition against IgG1 -induced bronchoconstriction in guinea pig at a concentration of 0.31 mg/kg after 1 hour of oral administration; type: functional
Outline: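 Guinea pigs sensitized ip with egg albumin (1 mg/kg) emulsified in Freund's complete adjuvant. Three weeks later, animals whose sera at 1:1000 gave a positive 3-h passive cutaneous anaphylaxis were used. Under urethane (1.5 g/kg ip) and gallamine (1 mg/kg iv), IgG1-mediated bronchoconstriction was measured by Konzett-Rössler overflow. Drug in 5% gum arabic was given orally 1 h before challenge; eight animals per group.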

[10] = tested on: Cavia porcellus; assay: In vivo percentage of inhibition against LTD -induced bronchoconstriction in guinea pig at a concentration of 0.08 mg/kg after 1 hour of oral administration; type: functional; outline: as §2
[11] = species on record: Cavia porcellus; assay: In vitro concentration that reduced U-44069-induced aggregation of guinea pig platelets by 50%; type: functional
Outline: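 PRP from conscious male guinea pigs, blood taken by cardiac puncture into 3.15% citrate (1:9); platelets adjusted to 450 000/μL. PRP preincubated 2 min at 37 °C, then incubated 2 min with U-44069 at a concentration giving submaximal aggregation. IC50 = antagonist concentration reducing aggregation by 50%.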

[12] = tested on: Cavia porcellus; assay: In vivo percentage of inhibition against LTD -induced bronchoconstriction in guinea pig at a concentration of 1.25 mg/kg after 1 hour of oral administration; type: functional; outline: as §2
[13] = tested on: Cavia porcellus; assay: In vivo percentage of inhibition against IgG1 -induced bronchoconstriction in guinea pig at a concentration of 5 mg/kg after 1 hour of oral administration; type: functional; outline: as §2
[14] = tested on: Cavia porcellus; assay: In vivo percentage of inhibition against PAF-induced bronchoconstriction in guinea pig at a concentration of 5 mg/kg after 1 hour of oral administration; type: functional; outline: as §2
[15] = tested on: Cavia porcellus; assay: In vivo percentage of inhibition against PAF-induced bronchoconstriction in guinea pig at a concentration of 1.25 mg/kg after 1 hour of oral administration; type: functional; outline: as §2
[16] = tested on: Cavia porcellus; assay: In vivo inhibition against LTD-induced bronchoconstriction in guinea pig; type: functional; details: read-out: ID50 (the source's name); outline: as §2
[17] = tested on: Cavia porcellus; assay: In vivo inhibition against U-46619-induced bronchoconstriction in guinea pig; type: functional; details: read-out: ID50 (the source's name); outline: as §2
[18] = tested on: Cavia porcellus; assay: In vivo percentage of inhibition against U-46619-induced bronchoconstriction in guinea pig at a concentration of 1.25 mg/kg after 1 hour of oral administration; type: functional; outline: as §2
[19] = tested on: Cavia porcellus; assay: In vivo percentage of inhibition against LTD -induced bronchoconstriction in guinea pig at a concentration of 5 mg/kg after 1 hour of oral administration; type: functional; outline: as §2
[20] = tested on: Cavia porcellus; assay: In vivo percentage of inhibition against IgG1 -induced bronchoconstriction in guinea pig at a concentration of 1.25 mg/kg after 1 hour of oral administration; type: functional; outline: as §2
[21] = tested on: Cavia porcellus; assay: In vivo percentage of inhibition against PAF -induced bronchoconstriction in guinea pig at a concentration of 0.31 mg/kg after 1 hour of oral administration; type: functional; outline: as §3
[22] = tested on: Cavia porcellus; assay: In vivo percentage of inhibition against LTD -induced bronchoconstriction in guinea pig at a concentration of 0.31 mg/kg after 1 hour of oral administration; type: functional; outline: as §3
[23] = tested on: Cavia porcellus; assay: In vivo inhibition against IgG1-induced bronchoconstriction in guinea pig; type: functional; details: read-out: ID50 (the source's name); outline: as §2
[24] = species on record: Oryctolagus cuniculus; assay: Percent inhibition of compound against U-44,069 (10e-7 M) induced contraction of rabbit aorta at 3*10e-8 M concentration; type: functional; outline: as §1
[25] = species on record: Cavia porcellus; assay: In vitro concentration that reduced U-46619-induced contraction of guinea pig lung; details: read-out: pA2 (converted); remark: listed apart in the source

`CC1=C(C)C(=O)C(C(CCCCC(=O)O)c2ccccc2)=C(C)C1=O` (stereo not given) showed an Inhibition [1] of 63%.

`CC1=C(C)C(=O)C(C(CCC(=O)O)c2ccccc2)=C(C)C1=O` (stereo not given) gave an Inhibition [1] of 0%.

Molecule `COc1ccccc1C(CCCCCC(=O)O)C1=C(C)C(=O)C(C)=C(C)C1=O` (stereo not given) has an Inhibition [1] of 0%.

Molecule `CC1=C(C)C(=O)C(C(CCCCCCCC(=O)O)c2ccccc2)=C(C)C1=O` (stereo not given) has an Inhibition [2] of 0%, an IC50 [3] of 3400 nM and an Inhibition [1] of 94%.

Molecule `COC(=O)CCCCCC(C1=C(C)C(=O)C(C)=C(C)C1=O)c1ccccc1` (stereo not given) has an Inhibition [2] of 36%, an IC50 [3] of 1400 nM and an Inhibition [1] of 95%.

In the case of `CCCCCCC(C1=C(C)C(=O)C(C)=C(C)C1=O)c1ccccc1` (stereo not given), the Inhibition [1] is reported as 25%.

`CC1=C(C)C(=O)C(C(C)CCCCCC(=O)O)=C(C)C1=O` (stereo not given) gave an Inhibition [1] of 0%.

For `CC1=C(C)C(=O)C(C(CCCC(=O)O)c2ccccc2)=C(C)C1=O` (stereo not given), the Inhibition [1] was 24%.

Molecule `COC1=C(OC)C(=O)C(C(CCCCCC(=O)O)c2ccccc2)=C(C)C1=O` (stereo not given) has an Inhibition [1] of 0%.

`CC1=C(C)C(=O)C(C(CCCCCC(=O)O)c2ccc(C)cc2)=C(C)C1=O` (stereo not given) gave an Inhibition [2] of 50%, an IC50 [3] of 1000 nM and an Inhibition [1] of 100%.

In the case of `CC1=C(C)C(=O)C(C(CCCCCC(=O)O)c2cccs2)=C(C)C1=O` (stereo not given), the Inhibition [2] is reported as 65%, the IC50 [3] is reported as 760 nM and the Inhibition [4] is reported as 0%. It also gave an Inhibition [1] of 100%.

In the case of `CC1=C(C)C(=O)C(C(CCC(=O)NCC(=O)O)c2ccccc2)=C(C)C1=O` (stereo not given), the Inhibition [1] is reported as 0%.

With `CC1=C(C)C(=O)C(C(CCCCCC(=O)O)c2ccc(Cl)cc2)=C(C)C1=O` (stereo not given) the Inhibition [2] was 91%, the IC50 [3] was 280 nM and the Inhibition [4] was 17%. The Inhibition [1] was 100%.

For `CC1=C(C)C(=O)C(C(CCCCCC(=O)O)c2cccc(F)c2)=C(C)C1=O` (stereo not given), the Inhibition [2] was 31%, the IC50 [3] was 1900 nM and the Inhibition [1] was 100%.

For `CC1=C(C)C(=O)C(C(CCCCCC(=O)O)c2ccccc2)=C(C)C1=O` (stereo not given) [SERATRODAST], the inhibition in vivo at 0.08 mg/kg [5] was 31%, the inhibition in vivo at 0.31 mg/kg [6] was 89% and the Kb [7] was 5.25 nM. The Kb [8] was 5.13 nM, the inhibition in vivo at 0.31 mg/kg [9] was 71% and the inhibition in vivo at 0.08 mg/kg [10] was 24%. It also gave an IC50 [11] of 350 nM, an Inhibition [2] of 99% and an inhibition in vivo at 1.25 mg/kg [12] of 77%. For the same molecule, the inhibition in vivo at 5 mg/kg [13] was 91%, the IC50 [3] was 100 nM and the inhibition in vivo at 5 mg/kg [14] was 85%. For the same molecule, the inhibition in vivo at 1.25 mg/kg [15] was 94%, the Inhibition [4] was 49% and the ED50 [16] was 0.19 mg/kg. The ED50 [17] was 0.13 mg/kg, the inhibition in vivo at 1.25 mg/kg [18] was 90% and the inhibition in vivo at 5 mg/kg [19] was 94%. For the same molecule, the inhibition in vivo at 1.25 mg/kg [20] was 85%, the inhibition in vivo at 0.31 mg/kg [21] was 66% and the inhibition in vivo at 0.31 mg/kg [22] was 58%. For the same molecule, the ED50 [23] was 0.2 mg/kg and the Inhibition [1] was 99%.

In the case of `CC1=C(C)C(=O)C(C(CCCCCC(=O)O)c2ccc(F)cc2)=C(C)C1=O` (stereo not given), the Inhibition [2] is reported as 100%, the IC50 [3] is reported as 48 nM and the Inhibition [4] is reported as 96%. For the same molecule, the Inhibition [24] was 20% and the Inhibition [1] was 100%.

With `CC1=C(C)C(=O)C(C(CCCCCC(=O)O)c2ccccc2C)=C(C)C1=O` (stereo not given) the Inhibition [2] was 0%, the IC50 [3] was 3200 nM and the Inhibition [1] was 99%.

`CC1=C(C)C(=O)C([C@H](CCCCCC(=O)O)c2ccccc2)=C(C)C1=O` gave an inhibition in vivo at 0.08 mg/kg [5] of 72%, an inhibition in vivo at 0.31 mg/kg [6] of 75% and a Kb [7] of 2.51 nM. For the same molecule, the inhibition in vivo at 0.08 mg/kg [10] was 12%, the IC50 [11] was 120 nM and the inhibition in vivo at 1.25 mg/kg [12] was 85%. It also gave a Kb [25] of 1.58 nM, an inhibition in vivo at 1.25 mg/kg [18] of 93% and an inhibition in vivo at 5 mg/kg [19] of 80%. It also gave an inhibition in vivo at 0.31 mg/kg [22] of 85%.

Molecule `CC1=C(C)C(=O)C(C(CCCCCC(=O)NCC(=O)O)c2ccccc2)=C(C)C1=O` (stereo not given) has an Inhibition [1] of 0%.

Reference: ChEMBL document CHEMBL1124597, “Quinones. 4. Novel eicosanoid antagonists: synthesis and pharmacological evaluation” (J Med Chem, 1989)
